Data set [1] in a line: In vivo pharmacokinetic analysis. On the set-up: species or system rat. To be noted: portal vein cannulated rats, oral.
Data set [2] concerns the target hCav1.2 (Homo sapiens, UniProt Q13936). Briefly: Patch clamp Cav1.2 Quattro. It is filed as cell-based. The method in brief: (§1)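 Each channel was stably expressed in HEK293 cells and tested by patch clamp with a 7-point concentration-response.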
Background: Patch clamp records ionic current or voltage across a cell membrane.

Data set [3] is described as follows: Stability in intestinal S9 fraction. It is filed as in vitro ADME. To be noted: rat. The method in brief: (§2)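 Test compound added to intestinal S9 fraction of each species to start the reaction. Incubated in a shaking water bath at 37 °C, with samples taken at sequential timepoints. Samples quenched with ice-cold acetonitrile and analysed by LC-MS/MS. Half-life calculated from the rate of parent compound depletion.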

Data set [4] addresses T1, CpPI(4)K (Cryptosporidium parvum, UniProt Q5CVD3).
T1 sequence (Q5CVD3 1-1114): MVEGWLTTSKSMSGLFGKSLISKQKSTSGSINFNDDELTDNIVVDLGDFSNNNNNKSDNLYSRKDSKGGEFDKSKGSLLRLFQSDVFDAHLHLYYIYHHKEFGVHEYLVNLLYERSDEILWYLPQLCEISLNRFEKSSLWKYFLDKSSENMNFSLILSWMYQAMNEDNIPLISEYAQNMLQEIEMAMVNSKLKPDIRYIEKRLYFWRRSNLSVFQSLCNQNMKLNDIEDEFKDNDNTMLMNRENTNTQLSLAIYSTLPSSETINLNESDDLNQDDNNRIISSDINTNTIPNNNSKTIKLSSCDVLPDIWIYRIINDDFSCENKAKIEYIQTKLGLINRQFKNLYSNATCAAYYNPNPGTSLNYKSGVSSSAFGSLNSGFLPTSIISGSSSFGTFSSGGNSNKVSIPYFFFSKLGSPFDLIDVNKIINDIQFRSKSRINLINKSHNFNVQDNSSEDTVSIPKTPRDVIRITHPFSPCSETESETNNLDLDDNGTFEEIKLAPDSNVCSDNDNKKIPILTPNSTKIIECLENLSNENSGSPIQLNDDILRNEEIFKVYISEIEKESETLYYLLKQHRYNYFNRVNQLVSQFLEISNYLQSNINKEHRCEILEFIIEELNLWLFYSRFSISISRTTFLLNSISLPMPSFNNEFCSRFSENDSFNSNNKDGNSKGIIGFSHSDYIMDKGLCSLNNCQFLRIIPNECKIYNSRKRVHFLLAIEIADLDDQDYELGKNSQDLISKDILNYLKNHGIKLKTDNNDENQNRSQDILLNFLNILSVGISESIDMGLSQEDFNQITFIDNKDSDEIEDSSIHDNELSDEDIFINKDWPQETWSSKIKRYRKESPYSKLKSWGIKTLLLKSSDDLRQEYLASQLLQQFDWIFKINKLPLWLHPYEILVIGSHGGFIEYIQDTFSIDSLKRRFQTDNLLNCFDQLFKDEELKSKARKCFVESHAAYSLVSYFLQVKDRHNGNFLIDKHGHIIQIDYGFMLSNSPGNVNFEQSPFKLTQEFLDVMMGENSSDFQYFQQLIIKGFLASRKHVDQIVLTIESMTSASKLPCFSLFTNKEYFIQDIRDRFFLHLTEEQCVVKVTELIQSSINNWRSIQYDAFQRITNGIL
Briefly: PI. It is filed as biochemical, C. parvum. To be noted: CpPI(4)K IC50, 3 μM ATP. In a few lines:
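Enzyme was pre-incubated with compound for 5 min at room temperature. The reaction was started with substrate mix at twice final strength (PI, ATP, Tris-HCl pH 7.5, DTT, 0.05% Triton X-100, MnCl2) and run 50 min at room temperature. ADP was measured by ADP-Glo luminescence. IC50s came from in-plate duplicate 10-point 3-fold dilutions, with DMSO and reference-inhibitor controls. The C. parvum enzymes (wild type and mutants) were full-length proteins expressed from baculovirus in Sf21 cells.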

The target of data set [5] is hNav1.5 (Homo sapiens, UniProt Q14524). Kind of data set: Patch clamp Nav1.5 Quattro. It counts as cell-based. In a few lines:
as §1

For data set [6], the system named is C. hominis. Briefly: Cytopathic effect. It is filed as cell-based, Cryptosporidium hominis. To be noted: HCT-8, 48 h, read-out: Ch CPE EC50. The method in brief: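 HCT-8 cells were grown at 37 °C, 5% CO2 in RPMI-1640 with 10% heat-inactivated FBS. Oocysts were excysted in 10 mM HCl/HBSS for 10 min at 37 °C, then in 2 mM sodium taurocholate in L-15/UltraCULTURE medium for 5 min. Infected cells were seeded onto pre-spotted compound (10-point, 3-fold dilution; DMSO and reference-inhibitor controls) and incubated 48 h. Cells were then lysed for a viability read-out, and concentration-response curves were fitted.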

Data set [7] has as its system liver and duodenum. Briefly: In vivo rat Comet assay. To be noted: up to 2000 mg/kg/day. The method in brief: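 Liver and duodenum were sampled near Tmax after the second dose for the Comet assay.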
Data set [8] is described as follows: Liver microsomes metabolic stability. To be noted: rat. It counts as in vitro ADME. The method in brief: (§3)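 Test compound was incubated with liver microsomes or hepatocytes of each species, and parent depletion was quantified by LC-MS/MS. From this, in vitro half-life and intrinsic clearance were derived, along with predicted metabolic clearance and hepatic extraction ratio.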

Data set [9] is described as follows: Stability in intestinal S9 fraction. It is filed as in vitro ADME. To be noted: mouse. In a few lines: as §2
Data set [10] is described as follows: Liver microsomes metabolic stability. It is filed as in vitro ADME. To be noted: dog. The method in brief:
as §3
Background: Liver microsomes are vesicles of endoplasmic reticulum, rich in cytochrome P450 enzymes.

Data set [11] in a line: Neonatal calf pharmacokinetics. It is filed as in vivo. To be noted: bovine, plasma, po, 10 mg/kg. In a few lines:
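Calves were dosed orally at 10 mg/kg birth weight every 12 h, at least 2 h after feeding. On day 1, blood was drawn before dosing and at several timepoints up to 12 h.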

The nature of data set [12]: Hepatocytes metabolic stability. To be noted: human. It is filed as in vitro ADME. In a few lines:
as §3

A short description of data set [13]: Plasma stability. It is filed as in vitro ADME. To be noted: rat. The method in brief:
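Test compound was added to plasma and incubated at 37 °C in a shaking water bath, with samples taken at sequential timepoints. Samples were quenched with ice-cold acetonitrile and analysed by LC-MS/MS, and half-life was calculated from the depletion rate.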

Data set [14] deals with C. parvum. Kind of data set: Host cell invasion assay. It counts as cell-based, Cryptosporidium parvum. To be noted: HCT-8, 3 h; EDI048 and KDU731 20 µM, wiskostatin 11.3 µM. The method in brief: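 HCT-8 monolayers were 95–100% confluent. Compounds were added at twice the final concentration 1 h before infection with 50,000 primed oocysts per well. Plates were kept 3 h at 37 °C, 5% CO2, then washed with PBS-0.1% Tween 20, fixed in 4% PFA for 15 min at room temperature, permeabilized with 0.25% Triton X-100 and blocked in 4% BSA. Vacuoles were stained with fluorescein-VVL and nuclei with Hoechst, then imaged.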

Data set [15] is described as follows: Plasma protein binding. It counts as in vitro ADME. To be noted: human.

Usually IC50 stands for the concentration that gives 50% inhibition. Lower therefore signals greater potency. Broadly, the half-life is the time in which the quantity being followed falls by half. Low readings indicate fast loss, high ones slow loss. What is called EC50 is the concentration needed to bring the measured effect to its halfway point. As usually defined, the microsomal CLint is the capacity of the preparation to metabolise the compound, expressed as a volume cleared per time. What is called Tmax is the time from dosing to the highest level. A word on the hepatocyte CLint: it is the rate of metabolic loss divided by the concentration. A higher hepatocyte CLint goes with rapid turnover. As usually defined, the fraction unbound is the share of the substance not bound to proteins or other matrix. A higher fraction unbound goes with weak binding.

Structures are written as SMILES. “Also recorded” adds a separate entry of the source. Like-named read-outs stand apart in the source and are kept apart here. Bounds are passed on as bounds.

Sequence of hNav1.5 (Q14524 whole entry): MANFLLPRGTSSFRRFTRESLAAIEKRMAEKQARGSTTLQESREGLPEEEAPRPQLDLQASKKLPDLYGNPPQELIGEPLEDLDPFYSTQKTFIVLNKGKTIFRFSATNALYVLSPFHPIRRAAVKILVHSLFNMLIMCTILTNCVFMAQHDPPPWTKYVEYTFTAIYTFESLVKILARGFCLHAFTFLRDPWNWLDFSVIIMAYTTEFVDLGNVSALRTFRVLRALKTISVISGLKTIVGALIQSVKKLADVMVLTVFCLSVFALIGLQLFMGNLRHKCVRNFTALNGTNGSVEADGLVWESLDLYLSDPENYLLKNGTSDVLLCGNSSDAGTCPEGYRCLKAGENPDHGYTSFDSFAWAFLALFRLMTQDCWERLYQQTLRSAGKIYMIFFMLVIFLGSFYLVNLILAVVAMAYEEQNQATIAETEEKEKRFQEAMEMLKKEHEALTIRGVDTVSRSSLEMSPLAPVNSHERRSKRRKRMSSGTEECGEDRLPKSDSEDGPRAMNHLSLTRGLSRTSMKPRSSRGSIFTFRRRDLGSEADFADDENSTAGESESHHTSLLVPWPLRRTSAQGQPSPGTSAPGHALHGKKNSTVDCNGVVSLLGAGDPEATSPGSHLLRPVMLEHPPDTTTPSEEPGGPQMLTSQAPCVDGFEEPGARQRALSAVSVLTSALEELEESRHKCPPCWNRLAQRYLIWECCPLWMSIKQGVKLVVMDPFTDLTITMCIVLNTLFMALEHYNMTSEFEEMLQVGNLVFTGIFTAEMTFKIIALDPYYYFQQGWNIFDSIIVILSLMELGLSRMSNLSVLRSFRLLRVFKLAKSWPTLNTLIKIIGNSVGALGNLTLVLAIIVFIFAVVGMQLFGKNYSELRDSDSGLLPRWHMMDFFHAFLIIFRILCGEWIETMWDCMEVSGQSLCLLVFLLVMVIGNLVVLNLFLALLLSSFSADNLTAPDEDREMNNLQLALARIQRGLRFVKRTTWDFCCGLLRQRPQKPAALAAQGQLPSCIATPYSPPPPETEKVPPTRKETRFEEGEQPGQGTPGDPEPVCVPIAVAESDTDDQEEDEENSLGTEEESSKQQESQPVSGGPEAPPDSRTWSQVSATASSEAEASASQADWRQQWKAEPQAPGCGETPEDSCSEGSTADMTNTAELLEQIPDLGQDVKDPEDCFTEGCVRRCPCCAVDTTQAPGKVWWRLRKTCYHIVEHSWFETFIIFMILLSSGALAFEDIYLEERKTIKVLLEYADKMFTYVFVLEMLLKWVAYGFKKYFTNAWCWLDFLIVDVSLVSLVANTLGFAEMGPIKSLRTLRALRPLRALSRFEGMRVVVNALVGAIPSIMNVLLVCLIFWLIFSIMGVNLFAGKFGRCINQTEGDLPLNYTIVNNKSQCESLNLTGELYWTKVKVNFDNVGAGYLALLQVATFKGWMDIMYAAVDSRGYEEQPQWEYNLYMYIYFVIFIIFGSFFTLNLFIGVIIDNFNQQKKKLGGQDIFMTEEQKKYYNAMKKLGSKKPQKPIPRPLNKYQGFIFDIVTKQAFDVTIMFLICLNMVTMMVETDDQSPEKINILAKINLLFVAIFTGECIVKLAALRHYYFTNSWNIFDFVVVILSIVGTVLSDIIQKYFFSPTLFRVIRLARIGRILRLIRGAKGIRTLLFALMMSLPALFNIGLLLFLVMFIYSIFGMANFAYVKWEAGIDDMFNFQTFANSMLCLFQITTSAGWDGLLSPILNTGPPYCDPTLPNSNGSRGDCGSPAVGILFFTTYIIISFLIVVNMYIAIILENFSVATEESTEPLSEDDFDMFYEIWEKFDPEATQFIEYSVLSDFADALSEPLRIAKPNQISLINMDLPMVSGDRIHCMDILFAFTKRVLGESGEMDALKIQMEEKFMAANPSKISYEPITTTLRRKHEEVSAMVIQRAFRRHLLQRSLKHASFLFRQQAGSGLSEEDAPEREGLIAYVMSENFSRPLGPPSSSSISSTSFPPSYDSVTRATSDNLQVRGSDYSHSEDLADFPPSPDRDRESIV

For the compound `CNC(=O)c1ccc(-c2cnn3ccc(C(=O)N(C)c4ccc(Cl)c(C(=O)OC)c4)cc23)cc1` [EDI048, methyl 2-chloro-5-(N-methyl-3-(4-(methylcarbamoyl)phenyl)pyrazolo[1,5-a]pyridine-5-carboxamido)benzoate], the “portal vein concentration relative to systemic levels” value in data set [1] is reported as ~ 40 fold. The IC50 in [2] was greater than 50000 nM; in [4], 4 ± 2 nM; in data set [5], greater than 50000 nM. Also, the half-life is greater than 4 h in data set [3], 0.75 h in [9], less than 0.05 h in data set [12] (hepatocytes) and 0.193 h in [13]. The EC50 in data set [6] (Cryptosporidium hominis) amounted to 50 ± 1 nM. The “In vivo rat Comet assay” value in [7] is given as “Negative^e”. Besides, the “Microsomal ER” value in data set [8] was 96%; in data set [10] it was 94%. In addition, the microsomal CLint in [8] (liver microsomes) is greater than 700 µL/min/mg; in data set [10] (liver microsomes), 271 µL/min/mg. Further, the Tmax worked out at 12 h in data set [11] (infected calves with diarrhea) and 2 h in [11] (uninfected healthy calves). This compound displayed a hepatocyte CLint in data set [12] (hepatocytes) greater than 231 µL/min/1e6 cells. The sporozoite invasion result in [14] is “inactive; also recorded: does not affect sporozoite invasion”. Also, the fraction unbound in data set [15] (plasma) was 0.045.
As for `CN(C(=O)c1ccn2ncc(-c3ccc(C(N)=O)cc3)c2c1)c1ccc(C#N)cn1` [KDU731, 3–(4-carbamoylphenyl)-N-(5-cyanopyridin-2-yl)-N-methylpyrazolo [1,5-a]pyridine-5-carboxamide, reference compound], the IC50 is 17 ± 8 nM in [4] and greater than 50000 nM in data set [5]. For the same compound, the EC50 in [6] (C. hominis) is 130 nM. Also, the “Microsomal ER” value in data set [8] was found to be 47%; in data set [10], 67%. Besides, the “microsomal CLint” value turned out to be 29 µL/min/mg in [8] and 36 µL/min/mg in data set [10]. The half-life in data set [9] was greater than 4 h; in data set [12] (hepatocytes), 0.965 h; in data set [13], greater than 2 h. Further, the “Hepatocytes ER” value in data set [12] is 60%. For the same compound, in data set [12], the Hepatocytes clearance came to 12 μl/min/million cells. The sporozoite invasion entry in data set [14] is “inactive”. For the same compound, the “% Plasma protein binding” value in [15] was 79.1%.

The values are drawn from publication PMC11522000 (Nature Microbiology, 2024).
